Published values collected from several papers.
Protocols differ between the studies behind these lines.
Cell line: A549
Effect on: cell growth or viability

SMILES | method | tested at | time | quantity | result
COc1ccc2c(c1)C(=NNc1nc(-c3ccc(OC)c(OC)c3)nc3ccccc13)C(=O)N2 | – | 30 µM | – | inhibition | 17%
O=C(CN1C(=O)/C(=C/c2cccc(Cl)c2)SC1=S)Nc1ccccc1 | MTT | 10 µM | – | inhibition | 25.9%
COC(=O)C1=C(C)NC(C)=C(C(=O)OCCN(C)Cc2ccccc2)C1c1cccc([N+](=O)[O-])c1 (stereo not shown) | CCK-8 | 100 µM | 72 h | viability | < 50%
CCN(CC)CCNC(=O)c1c(C)[nH]c(/C=C2\C(=O)Nc3ccc(F)cc32)c1C | – | 30 µM | – | inhibition | 85.7%
O=C(CN1C(=O)/C(=C/c2ccccn2)SC1=S)Nc1ccccc1 | MTT | 10 µM | – | inhibition | 32.6%
CS(=O)(=O)CCNCc1ccc(-c2ccc3ncnc(Nc4ccc(OCc5cccc(F)c5)c(Cl)c4)c3c2)o1 | MTT | – | 72 h | EC50 | 67 µM
CNS(=O)(=O)Nc1nccc(Cc2c(C)c3ccc(Oc4ncccn4)cc3oc2=O)c1F | CCK-8 | – | – | GI50 | 5.07 µM
O=C(CN1C(=O)/C(=C/c2cccc(O)c2)SC1=S)Nc1ccccc1 | MTT | 10 µM | – | inhibition | 14.5%
COc1cccc2c1C(=O)c1c(O)c3c(c(O)c1C2=O)C[C@@](O)(C(=O)CO)C[C@@H]3O[C@H]1C[C@H](N)[C@H](O)[C@H](C)O1 | MTT | – | 72 h | GI50 | 5.66 µM
COc1ccccc1OCCNCC(O)COc1cccc2[nH]c3ccccc3c12 (stereo not shown) | CCK-8 | 100 µM | 72 h | viability | < 50%
C=C(c1ccc(C(=O)O)cc1)c1cc2c(cc1C)C(C)(C)CCC2(C)C | MTT | – | 72 h | EC50 | 58 µM
O=C(CN1C(=O)/C(=C/c2ccc(C(F)(F)F)cc2)SC1=S)Nc1ccccc1 | MTT | 10 µM | – | inhibition | 27.8%
COc1ccc(-c2nc(NN=C3C(=O)Nc4ccc(F)cc43)c3ccccc3n2)cc1OC | – | 30 µM | – | inhibition | 4.9%
COC(C)(C)CCC[C@](C)(O)[C@H]1CC[C@]2(C)[C@@H]1[C@H](O)C[C@@H]1[C@@]3(C)CC[C@H](O)C(C)(C)[C@@H]3CC[C@]12C | MTT | – | 72 h | IC20 | 0.66 µM
CCn1cc(C(=O)O)c(=O)c2cc(F)c(N3CCNCC3)cc21 | SRB | – | 48 h | GI50 | > 80 µg/mL
Cn1c(=O)c(NN=C2C(=O)Nc3ccc(Cl)cc32)nc2ccccc21 | – | 30 µM | – | inhibition | 27.1%
CC(C)=CCC[C@](C)(O)[C@H]1CC[C@]2(C)[C@@H]1[C@H](O)C[C@@H]1[C@@]3(C)CC[C@H](O[C@@H]4O[C@H](CO)[C@@H](O)[C@H](O)[C@H]4O[C@@H]4O[C@H](CO)[C@@H](O)[C@H](O)[C@H]4O)C(C)(C)[C@@H]3CC[C@]12C | MTT | – | 72 h | IC80 | > 100 µM
C[C@]12CC[C@@H]3c4ccc(O)cc4CC[C@H]3[C@@H]1CC[C@@H]2O | ATP luminescence | – | 72 h | EC90 | 56.1 µM
CC(C)c1ccc(/C=C2\SC(=S)N(CC(=O)Nc3ccccc3)C2=O)cc1 | MTT | 10 µM | – | inhibition | 22.5%
